Test results as given in ChEMBL document CHEMBL1932980, “Structure-activity relationships of 2-amino-3-aroyl-4-[(4-arylpiperazin-1-yl)methyl]thiophenes. Part 2: Probing the influence of diverse substituents at the phenyl of the arylpiperazine moiety on allosteric enhancer activity at the A₁ adenosine receptor” (Bioorg Med Chem, 2012).

Columns and labels:
[1] = biological target: T1, Adenosine receptor A3 (Homo sapiens) (UniProt P0DMS8); test: Displacement of [3H]MRE3008F20 from recombinant human A3 adenosine receptor expressed in CHO cells at 10 uM after 120 mins by scintillation counting; type: cell-based
T1 sequence (whole entry): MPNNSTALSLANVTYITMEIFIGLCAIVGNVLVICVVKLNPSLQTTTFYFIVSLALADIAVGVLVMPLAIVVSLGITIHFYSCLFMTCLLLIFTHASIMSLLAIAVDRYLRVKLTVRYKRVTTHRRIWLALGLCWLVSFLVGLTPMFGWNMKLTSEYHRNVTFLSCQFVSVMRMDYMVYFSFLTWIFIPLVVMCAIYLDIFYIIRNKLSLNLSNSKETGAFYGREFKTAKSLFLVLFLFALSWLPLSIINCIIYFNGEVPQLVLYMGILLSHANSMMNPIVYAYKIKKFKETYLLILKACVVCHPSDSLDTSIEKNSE
Outline: (§1)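 Membranes from hA3CHO cells incubated with 2 nM [3H]MRE 3008F20 in 50 mM Tris–HCl, 10 mM MgCl2, 1 mM EDTA, pH 7.4 at 4 °C for 120 min. Compound added from a 100-fold DMSO stock, 1% DMSO final, also in controls. Separated by GF/B filtration and counted by scintillation. Result given as % of control specific binding.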

[2] = biological target: T2, Adenosine receptor A1 (Homo sapiens) (UniProt P30542); test: Allosteric enhancer activity at recombinant human A1 adenosine receptor expressed in CHO cells assessed as change in forskolin-induced cAMP production at 1 uM after 6 mins by radioimmunoassay; type: functional, cell-based
T2 sequence (whole entry): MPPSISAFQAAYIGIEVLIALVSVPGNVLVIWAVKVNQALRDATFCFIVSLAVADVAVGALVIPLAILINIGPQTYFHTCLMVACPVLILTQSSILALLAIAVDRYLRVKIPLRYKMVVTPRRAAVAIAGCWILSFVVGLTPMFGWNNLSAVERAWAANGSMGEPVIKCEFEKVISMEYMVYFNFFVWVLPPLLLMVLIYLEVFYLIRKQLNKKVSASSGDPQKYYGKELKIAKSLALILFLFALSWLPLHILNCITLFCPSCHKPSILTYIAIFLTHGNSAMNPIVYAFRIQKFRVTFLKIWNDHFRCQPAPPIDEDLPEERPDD
Outline: (§2)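 hA1CHO cells (about 8000 fmol/mg protein) thawed from low-passage stocks, grown in Ham's F-12 with 10% FBS and G-418, then plated 48 h. Test compound at 0.01, 0.1, 1 or 10 µM with CPA (0.05–0.1 nM) for 6 min at 36 °C. Stopped with HCl (final 50 mM). cAMP in acidified extracts measured by radioimmunoassay. Reference enhancer run in each experiment. Four experiments per concentration.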

[3] = biological target: T2, Adenosine receptor A1 (Homo sapiens); test: Allosteric enhancer activity at recombinant human A1 adenosine receptor expressed in CHO cells assessed as change in forskolin-induced cAMP production at 10 uM after 6 mins by radioimmunoassay; type: functional, cell-based; outline: as §2
[4] = biological target: T2, Adenosine receptor A1 (Homo sapiens); test: Binding affinity to recombinant human A1 adenosine receptor allosteric site expressed in CHO cells assessed as [3H]DPCPX Bmax shift at 10 uM after 90 mins relative to control; type: cell-based
Outline: (§3)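 Saturation binding of [3H]DPCPX (0.05–20 nM) to hA1CHO membranes, run in triplicate, 90 min at 25 °C, in 50 mM Tris–HCl pH 7.4, with or without test compound at final 10 µM. Nonspecific binding taken with 1 µM DPCPX. KD and Bmax fitted by LIGAND. Shift is the fold of Bmax increase over control.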

[5] = biological target: T2, Adenosine receptor A1 (Homo sapiens); test: Binding affinity to recombinant human A1 adenosine receptor allosteric site expressed in CHO cells assessed as [3H]CCPA Bmax shift at 10 uM after 90 mins relative to control; type: cell-based
Outline: as §3, with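 “[3H]CCPA” for “[3H]DPCPX”, “membranes. Membranes pretreated with adenosine deaminase 3 UI/mL for 30 min at 37 °C. Run” for “membranes, run”, “R-PIA.” for “DPCPX. KD and”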

[6] = biological target: T2, Adenosine receptor A1 (Homo sapiens); test: Allosteric enhancer activity at recombinant human A1 adenosine receptor expressed in CHO cells assessed as change in forskolin-induced cAMP production at 0.01 uM after 6 mins by radioimmunoassay; type: functional, cell-based; outline: as §2
[7] = biological target: T2, Adenosine receptor A1 (Homo sapiens); test: Displacement of [3H]DPCPX from recombinant human A1 adenosine receptor expressed in CHO cells at 10 uM after 120 mins by scintillation counting; type: cell-based
Outline: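 Membranes from hA1CHO cells incubated with 1 nM [3H]DPCPX in 50 mM Tris–HCl pH 7.4 at 25 °C for 120 min. Compound added from a 100-fold DMSO stock, so 1% DMSO final, also present in controls. Bound ligand separated on GF/B filters and counted by scintillation. Result given as % of control specific binding.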

[8] = biological target: T2, Adenosine receptor A1 (Homo sapiens); test: Binding affinity to recombinant human A1 adenosine receptor allosteric site expressed in CHO cells assessed as potentiation of CCPA-induced [3H]DPCPX displacement at 10 uM after 90 mins relative to control; type: cell-based
Outline: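 Competition of CCPA (0.01 nM–1 µM) against 1 nM [3H]DPCPX on hA1CHO membranes, run in triplicate, 90 min at 25 °C, in 50 mM Tris–HCl pH 7.4, with or without test compound at 10 µM. Nonspecific binding taken with 1 µM DPCPX. Ki by Cheng–Prusoff. Shift = Ki(CCPA)/Ki(CCPA + 10 µM compound).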

[9] = biological target: T2, Adenosine receptor A1 (Homo sapiens); test: Allosteric enhancer activity at recombinant human A1 adenosine receptor expressed in CHO cells assessed as change in forskolin-induced cAMP production at 0.1 uM after 6 mins by radioimmunoassay; type: functional, cell-based; outline: as §2
[10] = biological target: Adenosine receptor A2a (Homo sapiens) (UniProt P29274); test: Displacement of [3H]ZM241385 from recombinant human A2A adenosine receptor expressed in CHO cells at 10 uM after 60 mins by scintillation counting; type: cell-based
Outline: as §1, with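 “hA2ACHO” for “hA3CHO”, “1” for “2”, “[3H]ZM 241385” for “[3H]MRE 3008F20”, “MgCl2,” for “MgCl2, 1 mM EDTA,”, “60” for “120”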

Adenosine receptor A2a (Homo sapiens), sequence (P29274 whole entry): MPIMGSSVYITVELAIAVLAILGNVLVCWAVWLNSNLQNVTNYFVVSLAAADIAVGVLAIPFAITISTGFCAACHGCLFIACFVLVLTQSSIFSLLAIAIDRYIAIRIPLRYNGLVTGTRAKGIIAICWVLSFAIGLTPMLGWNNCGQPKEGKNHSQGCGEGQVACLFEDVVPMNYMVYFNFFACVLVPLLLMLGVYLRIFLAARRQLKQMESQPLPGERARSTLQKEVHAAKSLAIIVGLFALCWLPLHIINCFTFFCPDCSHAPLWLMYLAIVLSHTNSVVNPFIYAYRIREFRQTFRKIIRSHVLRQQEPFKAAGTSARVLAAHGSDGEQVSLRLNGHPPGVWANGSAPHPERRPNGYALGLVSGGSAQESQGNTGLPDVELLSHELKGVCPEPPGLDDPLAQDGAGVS

Structure (SMILES) | inhibition [1] [%] | Activity [2] [%] | Activity [3] [%] | fold change (FC) [4] | fold change (FC) [5] | Activity [6] [%] | inhibition [7] [%] | fold change (FC) [8] | Activity [9] [%] | inhibition [10] [%]
Nc1scc(CN2CCN(CCCc3ccc(Cl)cc3)CC2)c1C(=O)c1ccc(Cl)cc1 | 0 | -30 | -76 | 0.9 | 1.6 | 0 | 0 | 1.6 | -3 | 0
Nc1scc(CN2CCN(c3cccc(F)c3)CC2)c1C(=O)c1cccc(C(F)(F)F)c1 | 0 | -35 | -62 | 1.1 | 6 | -11 | 0 | 4.7 | -12 | 0
Nc1scc(CN2CCN(c3ccccc3F)CC2)c1C(=O)c1ccc(Cl)cc1 | 0 | -9.2 | -15 | 1 | 1.1 | 2.1 | 4 | 1.4 | -1 | 0
Nc1scc(CN2CCN(c3c(F)cc(F)cc3F)CC2)c1C(=O)c1ccc(Cl)cc1 | 0 | -56 | -78 | 1 | 4.5 | 4.2 | 0 | 3.6 | -3.9 | 0

Continued, values first:

inhibition [1] [%] | Activity [2] [%] | Activity [3] [%] | fold change (FC) [4] | fold change (FC) [5] | Activity [6] [%] | inhibition [7] [%] | fold change (FC) [8] | Activity [9] [%] | inhibition [10] [%] | Structure (SMILES)
1 | -51 | -74 | 1.1 | 6.8 | 0 | 0 | 5.3 | -13 | 0 | Nc1scc(CN2CCN(c3ccc(OC(F)(F)F)cc3)CC2)c1C(=O)c1ccc(Cl)cc1
1 | -78 | -87 | 1.1 | 7.2 | -3.2 | 0 | 5.5 | -34 | 0 | Nc1scc(CN2CCN(c3ccc(F)c(F)c3)CC2)c1C(=O)c1ccc(Cl)cc1
3 | -60 | -62 | 1 | 4.6 | -1.2 | 1 | 3.8 | -13 | 0 | Nc1scc(CN2CCN(c3ccc(Cl)c(Cl)c3)CC2)c1C(=O)c1ccc(Cl)cc1
0 | -15 | -52 | 0.9 | 3.3 | -1.2 | 0 | 2.8 | 0 | 0 | COc1ccc(N2CCN(Cc3csc(N)c3C(=O)c3ccc(Cl)cc3)CC2)cc1
1 | -59 | -77 | 1 | 4.4 | -3.1 | 0 | 3.7 | -20 | 0 | Nc1scc(CN2CCN(c3cccc(Cl)c3)CC2)c1C(=O)c1ccc(Cl)cc1
2 | -8.3 | -15 | 0.9 | 1.1 | -4 | 1 | 1.2 | 1.4 | 0 | Nc1scc(CN2CCN(c3ccncc3)CC2)c1C(=O)c1ccc(Cl)cc1
